# Laboratory results reported in ChEMBL document CHEMBL3734675, “Synthesis, antimycobacterial and antibacterial activity of fluoroquinolone derivatives containing an 3-alkoxyimino-4-(cyclopropylanimo)methylpyrrolidine moiety” (2015).
# Test system: Mycobacterium tuberculosis
# Assay: Antimycobacterial activity against isoniazid/rifampicin-resistant Mycobacterium tuberculosis 6133 clinical isolate incubated for 7 days by microplate Alamar Blue assay
# Assay type: functional
# Conditions: Mycobacterium tuberculosis, 6133, 168 h
# Procedure, shortened: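 Fluorescence read-out. MIC is the lowest concentration that reduces fluorescence by at least 90% relative to the mean of replicate bacterium-only controls. Isoniazid and rifampicin were included as reference drugs.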
row,Compound,MIC90
1,NNC(=O)c1ccncc1 [ISONIAZID],4 µg/mL
2,CCO/N=C1/CN(c2nc3c(cc2F)c(=O)c(C(=O)O)cn3C2CC2)CC1(C)CNC1CC1 (stereo not drawn),0.11 µg/mL
3,CO[C@H]1/C=C/O[C@@]2(C)Oc3c(C)c(O)c4c(O)c(c(/C=N/N5CCN(C)CC5)c(O)c4c3C2=O)NC(=O)/C(C)=C\C=C\[C@H](C)[C@H](O)[C@@H](C)[C@@H](O)[C@@H](C)[C@H](OC(C)=O)[C@@H]1C [RIFAMPIN],> 40 µg/mL
